Measured values from ChEMBL document CHEMBL1146071, “2,4-diaminopyrimidine derivatives as potent growth hormone secretagogue receptor antagonists” (J Med Chem, 2006).

How the values were obtained:
[1] = Plasma concentration in Sprague-Dawley rat at 5 mg/kg after 1 hr; format: ADME, organism-based; parameters: dose 5 mg/kg
Summary of the method: (§1)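 Rats dosed at 5 mg/kg: iv for AUC (µg·h/mL), clearance (L/h·kg) and Cmax (µg/mL); oral for bioavailability unless stated otherwise. Brain (µg/g) and plasma levels taken at 1 and 8 h. Mean of n = 3.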

[2] = Plasma clearance in Sprague-Dawley rat at 5 mg/kg, iv; format: ADME, organism-based; parameters: dose 5 mg/kg, route intravenous; summary of the method: as §1
[3] = molecular target: T1, Growth hormone secretagogue receptor type 1 (Homo sapiens, UniProt Q92847); assay: Antagonist activity at human GHS receptor by inhibition of ghrelin-induced intracellular calcium flux in CHOK cells; format: functional, cell-based
T1 sequence (Q92847 whole entry): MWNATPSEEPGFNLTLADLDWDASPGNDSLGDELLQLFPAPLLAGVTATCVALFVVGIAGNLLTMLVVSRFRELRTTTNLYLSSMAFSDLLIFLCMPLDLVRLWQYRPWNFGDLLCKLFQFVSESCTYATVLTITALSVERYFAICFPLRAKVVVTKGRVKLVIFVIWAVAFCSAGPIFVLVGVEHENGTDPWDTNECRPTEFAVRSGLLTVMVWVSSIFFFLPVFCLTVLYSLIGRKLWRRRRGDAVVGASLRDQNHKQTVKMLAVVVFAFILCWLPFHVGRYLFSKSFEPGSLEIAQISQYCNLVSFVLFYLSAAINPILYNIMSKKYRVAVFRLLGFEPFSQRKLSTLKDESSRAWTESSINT
Summary of the method: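 CHO-K cells stably expressing human GHS-R, grown in Ultra-CHO medium with 1% dialyzed FCS and 400 µg/mL G418, plated to confluency overnight. Loaded with Fluo-4 AM plus probenecid for 1-3 h in the dark at RT, then washed. On FLIPR (ex 488/em 520 nm), compound added first and read 3 min, then ghrelin added and read another 3 min. Duplicate or triplicate wells; sigmoidal fit for IC50.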

[4] = Half life in Sprague-Dawley rat at 5 mg/kg; format: ADME, organism-based; parameters: dose 5 mg/kg; settings: in vivo; summary of the method: as §1
[5] = AUC in Sprague-Dawley rat at 5 mg/kg, iv; format: ADME, organism-based, Plasma; parameters: dose 5 mg/kg, route intravenous; settings: Sprague-Dawley, plasma; summary of the method: as §1
[6] = Oral bioavailability in Sprague-Dawley rat at 5 mg/kg; format: ADME, organism-based; settings: in vivo; summary of the method: as §1
[7] = Concentration in Sprague-Dawley rat brain at 5 mg/kg after 1 hr; format: ADME, organism-based; parameters: dose 5 mg/kg; settings: read-out: Ct; summary of the method: as §1
[8] = Cmax in Sprague-Dawley rat at 5 mg/kg, iv; format: ADME, organism-based; parameters: dose 5 mg/kg, route intravenous; settings: in vivo; summary of the method: as §1
[9] = molecular target: T1, Growth hormone secretagogue receptor type 1; assay: Displacement of [125I]ghrelin from human GHS receptor expressed in CHOK cells; format: cell-based
Summary of the method: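 Membranes from CHO-K cells expressing human ghrelin receptor, prepared by sonication and a 60000g spin. Filtered onto PEI-soaked GF/C, washed cold, scintillation counted; percent inhibition, sigmoidal fit for IC50.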

[10] = Concentration in Sprague-Dawley rat brain at 30 mg/kg, ip after 8 hrs; format: ADME, organism-based; parameters: dose 30 mg/kg, route intraperitoneal; settings: read-out: Ct
Summary of the method: (§2)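 Rats given 30 mg/kg ip. Brain (µg/g) and plasma levels measured at 1 and 8 h after dosing.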

[11] = Plasma concentration in Sprague-Dawley rat at 30 mg/kg, ip after 1 hr; format: ADME, organism-based; parameters: dose 30 mg/kg, route intraperitoneal; summary of the method: as §2
[12] = Concentration in Sprague-Dawley rat brain at 30 mg/kg, ip after 1 hr; format: ADME, organism-based; parameters: dose 30 mg/kg, route intraperitoneal; settings: read-out: Ct; summary of the method: as §2
[13] = Plasma concentration in Sprague-Dawley rat at 30 mg/kg, ip after 8 hrs; format: ADME, organism-based; parameters: dose 30 mg/kg, route intraperitoneal; summary of the method: as §2

Compound | IC50 [3] | IC50 [9] | other results
CCc1nc(N)nc(N)c1-c1ccc(N(C)Cc2ccc(S(C)(=O)=O)cc2)cc1 | 32 nM | 3.7 nM | concentration at 1 h [1]: 1280 ng/mL; clearance [2]: 16.5 mL/min/kg; half-life [4]: 3.8 h; AUC [5]: 2700 ng·h/mL; bioavailability [6]: 53%; concentration at 1 h [7]: 40 ng/g; Cmax [8]: 430 ng/mL
CCc1nc(N)nc(N)c1-c1ccc(CNc2ccc(Cl)cc2)cc1 | 3150 nM | 300 nM | –
CCc1nc(N)nc(N)c1-c1ccc(CNc2ccc([N+](=O)[O-])cc2)cc1 | 190 nM | 9.2 nM | –
CCc1nc(N)nc(N)c1-c1ccc(NCc2cc(F)c(S(=O)(=O)C(F)(F)F)c(F)c2)cc1 | 690 nM | 21 nM | –
CCc1nc(N)nc(N)c1-c1ccc(NCc2ccc(C(C)=O)cc2)cc1 | 110 nM | 57 nM | concentration at 1 h [1]: 120 ng/mL; clearance [2]: 61.7 mL/min/kg; half-life [4]: 2.4 h; AUC [5]: 680 ng·h/mL; bioavailability [6]: 51%; concentration at 1 h [7]: 420 ng/g; Cmax [8]: 140 ng/mL
Nc1nc(N)c(-c2ccc(NCc3ccccc3)cc2)c(COCc2ccccc2)n1 | 980 nM | 50 nM | –
CCc1nc(N)nc(N)c1-c1ccc(NCc2csc(Cl)c2)cc1 | 790 nM | 290 nM | –
CC(C)(C)CNc1ccc(-c2c(N)nc(N)nc2COCc2ccccc2)cc1 | 700 nM | 67 nM | –
Nc1nc(N)c(-c2ccc(NCc3ccc(C(F)(F)F)cc3)cc2)c(COCc2ccccc2)n1 | 97 nM | 2.9 nM | –
COc1ccc(CNc2ccc(-c3c(N)nc(N)nc3COCc3ccccc3)cc2)cc1 | 90 nM | 7.7 nM | –
Nc1nc(N)c(-c2ccc(NCc3ccc(Cl)cc3)cc2)c(CCc2ccccc2)n1 | 3350 nM | 3170 nM | concentration at 8 h [10]: 400 ng/g; concentration at 1 h [11]: 800 ng/mL; concentration at 1 h [12]: 1340 ng/g; concentration at 8 h [13]: 90 ng/mL
N#Cc1ccc(CNc2ccc(-c3c(N)nc(N)nc3COCc3ccccc3)cc2)cc1 | 19 nM | 2.8 nM | –

Now those with a lower IC50 [3], led by results:

IC50 [3] | IC50 [9] | Compound | other results
16 nM | 0.8 nM | Nc1nc(N)c(-c2ccc(CNc3ccc([N+](=O)[O-])cc3)cc2)c(COCc2ccccc2)n1 | –
12 nM | 7.4 nM | CCc1nc(N)nc(N)c1-c1ccc(NCc2ccc(S(C)(=O)=O)cc2)cc1 | concentration at 1 h [1]: 1020 ng/mL; clearance [2]: 15.7 mL/min/kg; half-life [4]: 6.6 h; AUC [5]: 2800 ng·h/mL; bioavailability [6]: 52%; concentration at 1 h [7]: 50 ng/g; Cmax [8]: 320 ng/mL
5.8 nM | 0.2 nM | Nc1nc(N)c(-c2ccc(NCc3ccc([N+](=O)[O-])cc3)cc2)c(COCc2ccccc2)n1 | –
7.2 nM | – | CS(=O)(=O)c1ccc(CNc2ccc(-c3c(N)nc(N)nc3COCc3ccccc3)cc2)cc1 | –
10 nM | 1.2 nM | CC(=O)c1ccc(CNc2ccc(-c3c(N)nc(N)nc3COCc3ccccc3)cc2)cc1 | –
